Source: paper PMC2933822 (Chemical research in toxicology, 2010)
Entries after “also recorded” stand apart in the source; their conditions may differ. Where two headings read alike, the source gives them in different places.

Legend:
[1] = system: Human HaCaT keratinocytes; experiment: Phototoxicity / dark cytotoxicity, neutral red uptake assay, UVA; format: cell-based; conditions: for IC50: HaCaT
[2] = system: A2780 human ovarian carcinoma cells; experiment: Phototoxicity / dark cytotoxicity, neutral red uptake assay, UVA; format: cell-based; conditions: for IC50: neutral red dye uptake; for IC50 (cisplatin)/IC50(photoPt): A2780, fold difference vs cisplatin under identical conditions
How it was run: (§1)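 Cells were kept antibiotic-free in RPMI with 10% FBS at 37 °C in 5% CO2. They were washed in PBS, then given the test compound in EBSS for 1 h at 37 °C. Light plates received 5 J cm−2 UVA (1.77 mW cm−2, λmax 365 nm, below 320 nm filtered); dark plates were sham irradiated in parallel. Read-out was neutral red uptake. IC50 came from non-linear regression, 2-4 experiments in triplicate. The ratio is cisplatin IC50 (same conditions) over complex IC50.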

[3] = system: cisplatin-resistant derivative cell line A2780CIS; experiment: as above; format: cell-based, human; conditions: for IC50: neutral red dye uptake
How it was run: as §1

DNA = experiment: Comet assay; format: cell-based, human; conditions: +UVA 5 J cm^−2, then H2O2
HaCaT, A2780, A2780CIS = experiment: Photo- and dark cytotoxicity stated in words across the cell lines; format: cell-based, human; conditions: UVA 365 nm irradiation
How it was run: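 HaCaT keratinocytes (DMEM, 5% FBS, 1% non-essential amino acids) and A2780 or A2780CIS cells (RPMI, 10% FBS) were grown at 37 °C without antibiotics. Cells were PBS-washed, then exposed 1 h at 37 °C to test compound in EBSS. They received 5 J cm−2 UVA (1.77 mW cm−2, λmax 365 nm, <320 nm filtered), with sham-irradiated parallel dark plates. Read-out was neutral red uptake. IC50s came from non-linear regression, 2-4 experiments in triplicate.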

a number of cell lines = conditions: photoactivated; cited from earlier work
[4] = system: Human HaCaT keratinocytes; conditions: cited from earlier work
[5] = system: cisplatin-resistant derivative cell line A2780CIS; conditions: cited from earlier work
[6] = system: A2780 human ovarian carcinoma cells; conditions: cited from earlier work
[7] = +365 nm (5 J cm^−2 UVA), 1 h treatment, neutral red dye uptake
[8] = Dark (sham irradiated), neutral red dye uptake

Molecule | IC50 ([1]; Homo sapiens, light or radiation study) [µM] | IC50 ([1]; Homo sapiens, light or radiation study, 1 h) [µM] | IC50 ([2]; A2780, +365 nm (5 J cm^−2 UVA)) [µM] | IC50 ([2]; A2780, Dark (sham irradiated)) [µM] | IC50 (cisplatin)/IC50(photoPt) [2] | IC50 ([3]; +365 nm (5 J cm^−2 UVA)) [µM] | IC50 ([3]; Dark (sham irradiated)) [µM] | IC50 [1, 7] [µM] | IC50 [1, 8] [µM] | IC50 (cisplatin)/IC50(photoPt) ([3]; fold difference vs cisplatin under identical conditions) | inhibition of DNA migration (DNA crosslinking), irradiated samples (DNA) | phototoxicity / photocytotoxicity (HaCaT, A2780, A2780CIS) | fold less phototoxic than 7t ([1]; HaCaT cells, UVA) | fold more cytotoxic following irradiation than treatment with cisplatin (a number of cell lines) | IC50 (cisplatin)/IC50(photoPt) [4] | IC50 (cisplatin)/IC50(photoPt) [5] | IC50 (cisplatin)/IC50(photoPt) [6]
CN(C)CCCN1c2ccccc2Sc2ccc(Cl)cc21 [CPZ, Chlorpromazine, reference compound] | 240 | 9 |  |  |  |  |  |  |  |  |  |  |  |  |  |  | 
cis,trans,cis-[Pt(N3)2(OH)2(NH3)(pentylamine)] [Complex 6c] |  |  | > 240 | > 240 | 0.6 | > 240 | > 240 | 224 | > 240 |  |  |  |  |  |  |  | 
cis,trans,cis-[Pt(N3)2(OH)2(NH3)(propylamine)] [Complex 4c] |  |  | 93.4 | > 257 | 1.6 |  |  | 204 | > 257 |  |  |  |  |  |  |  | 
cis,trans,cis-[Pt(N3)2(OH)2(NH3)(pyridine)] [Complex 7c] |  |  | 79.6 | > 244 | 1.9 | 109 | > 244 | 101 | > 244 | 2.4 | more effective at inhibiting DNA migration (at low doses) | the most phototoxic cis compounds investigated | approximately 10 fold |  |  |  | 
trans,trans,trans-[Pt(N3)2(OH)2(NH3)(py)] [Complex 7t] |  |  |  |  |  |  |  |  |  |  |  | the most phototoxic molecule tested; also recorded: the most phototoxic complex which still maintains dark stability |  | up to 90 × | 21.2 | 15.4 | 80.0
